# Assay results as given in ChEMBL document CHEMBL1129463, “Discovery of 1,5-benzodiazepines with peripheral cholecystokinin (CCK-A) receptor agonist activity (II): Optimization of the C3 amino substituent” (J Med Chem, 1996).
# Activity calls are given as the source filed them. The rule behind the calls is not given here.
# How the values were obtained:
# Cavia porcellus [1] = species on record: Cavia porcellus; test: In vitro Functional activity on the isolated guinea pig gallbladder following incubation at 30 uM percent contraction normalized to that for CCK-8; inactive
# How it was run: (§1)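 Contraction is expressed as percent of the CCK-8 (1 μM) response. Non-contracting compounds were tested for antagonism against a CCK-8 curve (10⁻¹¹ to 10⁻⁶ M).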
# Cavia porcellus [2] = species on record: Cavia porcellus; test: In vitro Functional activity on the isolated guinea pig gallbladder following incubation at 1 micro M percent contraction normalized to that for CCK-8; how it was run: as §1
# Cavia porcellus [3] = species on record: Cavia porcellus; test: In vitro functional activity on the isolated guinea pig gallbladder; parameters: concentration or dose not given beside the values
# Rattus norvegicus [4] = test: Compound was tested in vivo for its Percent Maximal anorectic potency in rats at dose of 10 umol/kg po; ia = Inactive; type: functional, organism-based
# Mus musculus [5] = test: Compound was tested in vivo for its activity in mouse gallbladder emptying assay at dose of 0.1 umol/kg ip; type: functional
# [6] = molecular target: T1, Cholecystokinin receptor type A (Homo sapiens, UniProt P32238); test: Compound was tested in vitro for its ability to displace [125I]Bolton-Hunter CCK-8 from membrane preparation isolated from CHO-KI cells stably transfected with cDNA of human Cholecystokinin type A receptor; type: cell membranes
# T1 sequence (P32238 whole entry): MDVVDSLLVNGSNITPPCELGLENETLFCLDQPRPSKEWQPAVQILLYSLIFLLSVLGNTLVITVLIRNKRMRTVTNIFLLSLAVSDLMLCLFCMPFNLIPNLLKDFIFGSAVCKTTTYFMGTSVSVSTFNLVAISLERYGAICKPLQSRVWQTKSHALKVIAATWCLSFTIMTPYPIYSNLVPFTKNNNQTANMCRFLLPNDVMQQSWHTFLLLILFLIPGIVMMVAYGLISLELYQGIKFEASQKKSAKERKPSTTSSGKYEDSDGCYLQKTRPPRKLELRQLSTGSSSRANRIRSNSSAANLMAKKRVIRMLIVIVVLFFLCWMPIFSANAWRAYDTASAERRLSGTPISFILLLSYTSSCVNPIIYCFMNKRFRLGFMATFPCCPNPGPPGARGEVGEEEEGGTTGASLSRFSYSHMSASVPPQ
# Mus musculus [7] = test: Compound was tested in vivo Percent Maximal response activity in mouse gallbladder emptying assay at dose of 1 nmol/kg ip
# Cavia porcellus [8] = species on record: Cavia porcellus; test: Maximum contractile response at 30 uM, normalized to CCK-8 (1 uM); type: functional
# Mus musculus [9] = test: Compound was tested in vivo for Percent Maximal response in mouse gallbladder emptying assay at dose of 1 umol/kg po; type: functional
# Cavia porcellus [10] = species on record: Cavia porcellus; test: In-vitro potency on the isolated guinea pig gallbladder; type: functional
# [11] = molecular target: Cholecystokinin receptor (Homo sapiens) (UniProt P32239+P32238); test: Selectivity ratio of inhibition of CCK-A vs CCK-B; type: protein assay
# How it was run: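 Displacement of [125I]Bolton-Hunter CCK-8 from membranes of CHO-K1 cells stably transfected with human CCK-A or CCK-B receptor cDNA. pIC50 values were measured for each receptor. The ratio is IC50 CCK-A / IC50 CCK-B.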
# Rattus norvegicus [12] = test: Compound was tested in vivo for its Percent Maximal anorectic potency in rats at dose of 0.5 umol/kg ip; type: functional
# Mus musculus [13] = test: Compound was tested in vivo for its activity in mouse gallbladder emptying assay at dose of 1 umol/kg po; type: functional
# [14] = molecular target: T2, Gastrin/cholecystokinin type B receptor (Homo sapiens, UniProt P32239); test: Compound was tested in vitro for its ability to displace [125I]Bolton-Hunter CCK-8 from membrane preparation isolated from CHO-KI cells stably transfected with cDNA of human Cholecystokinin type B receptor; type: cell membranes
# T2 sequence (P32239 whole entry): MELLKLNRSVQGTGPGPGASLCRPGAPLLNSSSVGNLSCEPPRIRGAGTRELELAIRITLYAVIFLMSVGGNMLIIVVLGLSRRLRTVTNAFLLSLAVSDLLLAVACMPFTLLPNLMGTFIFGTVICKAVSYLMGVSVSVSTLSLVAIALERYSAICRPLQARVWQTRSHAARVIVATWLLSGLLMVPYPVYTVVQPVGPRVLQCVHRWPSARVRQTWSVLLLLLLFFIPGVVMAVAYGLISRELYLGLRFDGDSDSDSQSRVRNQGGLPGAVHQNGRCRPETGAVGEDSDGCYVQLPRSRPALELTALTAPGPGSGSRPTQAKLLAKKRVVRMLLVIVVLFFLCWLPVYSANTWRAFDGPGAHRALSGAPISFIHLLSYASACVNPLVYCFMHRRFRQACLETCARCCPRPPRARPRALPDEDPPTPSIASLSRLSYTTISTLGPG
# Rattus norvegicus [15] = test: Compound was tested in vivo for its anorectic potency in rats at dose of 0.1 umol/kg ip; type: functional
# Rattus norvegicus [16] = test: Compound was tested in vivo for its Percent Maximal anorectic potency in rats at dose of 1 umol/kg po; type: functional
# Rattus norvegicus [17] = test: Compound was tested in vivo for its anorectic potency in rats at dose of 0.5 umol/kg ip
# Rattus norvegicus [18] = test: Compound was tested in vivo for its Percent Maximal anorectic potency in rats at dose of 0.1 umol/kg ip; type: functional
# Rattus norvegicus [19] = test: Compound was tested in vivo for its Percent Maximal anorectic potency in rats at dose of 10 umol/kg po; ia = Inactive
# Rattus norvegicus [20] = test: Compound was tested in vivo for its Percent Maximal anorectic potency in rats at dose of 0.5 umol/kg ip
# Mus musculus [21] = test: Compound was tested in vivo for Percent Maximal response in mouse gallbladder emptying assay at dose of 1 umol/kg po; ia = Inactive; type: functional, organism-based
# Mus musculus [22] = test: Compound was tested in vivo for its activity in mouse gallbladder emptying assay at dose of 1 umol/kg po; ia = Inactive; type: functional, organism-based
# Cavia porcellus [23] = species on record: Cavia porcellus; test: In vitro potency on the isolated guinea pig gallbladder; type: functional
smiles,measurement,setting,value
CC(C)N(C(=O)CN1C(=O)C(NC(=O)N2CCNCC2)C(=O)N(c2ccccc2)c2ccccc21)c1ccccc1 (centres undefined),Activity,Cavia porcellus [1],inactive
CC(C)N(C(=O)CN1C(=O)C(NC(=O)Nc2cccc(O)c2)C(=O)N(c2ccccc2)c2ccccc21)c1ccccc1 (centres undefined),Activity,Cavia porcellus [2],82%
same,Activity,Cavia porcellus [3],89%
CC(C)N(C(=O)CN1C(=O)C(NC(=O)c2cc3ccccc3[nH]2)C(=O)N(c2ccccc2)c2ccccc21)c1ccccc1 (centres undefined),Max,Rattus norvegicus [4],inactive
same,ED50,Mus musculus [5],0.005 µmol/kg
same,IC50,[6],15.8 nM
same,Max,Mus musculus [7],73%
same,Max,Cavia porcellus [8],49%
same,Max,Mus musculus [9],85%
same,EC50,Cavia porcellus [10],501 nM
same,Selectivity ratio,[11],20
same,Max,Rattus norvegicus [12],56%
same,ED50,Mus musculus [13],0.3 µmol/kg
same,IC50,[14],316 nM
same,Activity,Cavia porcellus [3],49%
same,ED50,Rattus norvegicus [15],0.095 µmol/kg
CC(C)N(C(=O)CN1C(=O)C(NC(=O)Nc2cccc(C(=O)O)c2)C(=O)N(c2ccccc2)c2ccccc21)c1ccccc1 (centres undefined),Activity,Cavia porcellus [2],95%
same,ED50,Mus musculus [5],0.0071 µmol/kg
same,IC50,[6],126 nM
same,Max,Rattus norvegicus [16],58%
same,Max,Mus musculus [7],73%
same,Max,Cavia porcellus [8],102%
same,Max,Mus musculus [9],77%
same,ED50,Rattus norvegicus [17],0.06 µmol/kg
same,EC50,Cavia porcellus [10],39.8 nM
same,ED50,Mus musculus [13],0.055 µmol/kg
same,Max,Rattus norvegicus [18],87%
same,IC50,[14],10 nM
same,Activity,Cavia porcellus [3],100%
CC(C)N(C(=O)CN1C(=O)C(NC(=O)Nc2cccc(N)c2)C(=O)N(c2ccccc2)c2ccccc21)c1ccccc1 (centres undefined),Activity,Cavia porcellus [2],50%
same,Activity,Cavia porcellus [3],76%
CC(C)N(C(=O)CN1C(=O)C(NC(=O)Nc2cccc(CO)c2)C(=O)N(c2ccccc2)c2ccccc21)c1ccccc1 (centres undefined),Activity,Cavia porcellus [2],85%
same,Activity,Cavia porcellus [3],90%
CC(C)N(C(=O)CN1C(=O)C(NC(=O)Nc2cccc(OCC(=O)O)c2)C(=O)N(c2ccccc2)c2ccccc21)c1ccccc1 (centres undefined),Activity,Cavia porcellus [2],85%
same,Activity,Cavia porcellus [3],98%
CC(C)N(C(=O)CN1C(=O)C(NC(=O)Nc2cccc(NS(=O)(=O)C(F)(F)F)c2)C(=O)N(c2ccccc2)c2ccccc21)c1ccccc1 (centres undefined),Activity,Cavia porcellus [2],87%
same,Activity,Cavia porcellus [3],89%
CC(C)N(C(=O)CN1C(=O)C(NC(N)=O)C(=O)N(c2ccccc2)c2ccccc21)c1ccccc1 (centres undefined),Activity,Cavia porcellus [1],inactive
CSCC[C@H](NC(=O)[C@H](Cc1ccc(OS(=O)(=O)O)cc1)NC(=O)[C@@H](N)CC(=O)O)C(=O)NCC(=O)N[C@@H](Cc1c[nH]c2ccccc12)C(=O)N[C@@H](CCSC)C(=O)N[C@@H](CC(=O)O)C(=O)N[C@@H](Cc1ccccc1)C(N)=O [SINCALIDE],ED50,Mus musculus [5],3e-05 µmol/kg
same,Max,Mus musculus [7],95%
same,Max,Cavia porcellus [8],100%
same,ED50,Rattus norvegicus [17],0.027 µmol/kg
same,Max,Rattus norvegicus [19],inactive
same,EC50,Cavia porcellus [10],0.794 nM
same,Max,Rattus norvegicus [20],95%
CC(C)N(C(=O)CN1C(=O)C(NC(=O)Nc2ccccc2)C(=O)N(c2ccccc2)c2ccccc21)c1ccccc1 (centres undefined),Max,Mus musculus [21],inactive
same,Max,Mus musculus [7],78%
same,Max,Cavia porcellus [8],86%
same,ED50,Rattus norvegicus [17],0.95 µmol/kg
same,Max,Rattus norvegicus [19],inactive
same,Max,Rattus norvegicus [18],96%
same,ED50,Mus musculus [22],inactive
same,Activity,Cavia porcellus [3],86%
same,EC50,Cavia porcellus [23],1260 nM
